What all share (assay type): functional
The test system of assay [1] is Staphylococcus aureus. The assay is described as follows: Antibacterial activity against methicillin-resistant Staphylococcus aureus ATCC 43300 after 18 to 20 hrs by spectrophotometry based microdilution method. A digest of the protocol: (§1)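 Broth microdilution in MHB II following EUCAST. Log-phase cultures diluted 1:1000, then 50-fold in saline to McFarland 0.5, giving 10^4 cells/ml per well. Compounds (stock in 6% DMSO) twofold serially diluted. Incubation 35 ± 1 °C, 18–20 h. OD600 plus visual read; MIC50/MIC90 = 50%/90% growth arrest. Resazurin (0.015%, 37 °C, 2 h, dark) confirmation. 3 replicates, 3 independent experiments.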
(Dilution methods test growth across graded concentrations, often in twofold steps.)

In assay [2] the test system is Staphylococcus aureus. In words: Antibacterial activity against methicillin-sensitive Staphylococcus aureus ATCC 25923 after 18 to 20 hrs by spectrophotometry based microdilution method. A digest of the protocol:
as §1

The subject of assay [3] is Acinetobacter baumannii. In words: Antibacterial activity against Acinetobacter baumannii ATCC 17978 after 18 to 20 hrs by spectrophotometry based microdilution method.
The subject of assay [4] is Escherichia coli. The assay is described as follows: Antibacterial activity against Escherichia coli ATCC 8739 after 18 to 20 hrs by spectrophotometry based microdilution method. The essentials:
(§2)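 Broth microdilution in Mueller Hinton Broth II following EUCAST. Log-phase cultures were diluted to McFarland 0.5, and 104 cells/ml went into 2-fold serial dilutions of compound (stock in 6% DMSO). Incubation was 35 ± 1 °C for 18–20 h, read at OD600 and visually. MIC50 and MIC90 were taken as the concentrations giving 50% and 90% growth arrest. Resazurin (0.015%, 2 h, 37 °C, dark) confirmed the result. 3 replicates in 3 independent experiments.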

The test system of assay [5] is Klebsiella pneumoniae. The assay is described as follows: Antibacterial activity against ESBL positive Klebsiella pneumoniae ATCC 700603 after 18 to 20 hrs by spectrophotometry based microdilution method. A digest of the protocol: as §2
Assay [6] deals with Pseudomonas aeruginosa. In words: Antibacterial activity against Pseudomonas aeruginosa ATCC 27853 after 18 to 20 hrs by spectrophotometry based microdilution method. The essentials: as §2
In assay [7] the test system is Pseudomonas aeruginosa. In words: Antibacterial activity against Pseudomonas aeruginosa ATCC 27853 assessed as inhibition of bacterial growth at 1500 uM after 18 to 20 hrs by spectrophotometry based microdilution method relative to untreated control. The settings on record: read-out: GI. A digest of the protocol: (§3)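 Growth inhibition at a single compound concentration in the EUCAST broth microdilution setup: Mueller Hinton Broth II, 104 cells/ml from log-phase culture, compound stock in 6% DMSO. After 35 ± 1 °C for 18–20 h, OD600 was compared with the untreated growth control. ">" marks 10–50% inhibition and ">>" marks under 10% inhibition. 3 replicates, 3 independent experiments.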

Assay [8] concerns Escherichia coli. The assay is described as follows: Antibacterial activity against Escherichia coli ATCC 8739 assessed as inhibition of bacterial growth at 1500 uM after 18 to 20 hrs by spectrophotometry based microdilution method relative to untreated control. Conditions: ATCC 8739, ATCC 8739, read-out: GI. The essentials:
as §3

Assay [9] relates to Escherichia coli. In words: Antibacterial activity against Escherichia coli ATCC 8739 at 750 uM after 18 to 20 hrs by spectrophotometry based microdilution method relative to untreated control. Conditions: ATCC 8739, ATCC 8739, read-out: GI. A digest of the protocol:
as §3

Assay [10] relates to Escherichia coli. In words: Antibacterial activity against Escherichia coli ATCC 8739 at 375 uM after 18 to 20 hrs by spectrophotometry based microdilution method relative to untreated control. The settings on record: ATCC 8739, ATCC 8739, read-out: GI. A digest of the protocol: as §3
Assay [11] concerns Staphylococcus aureus. The assay is described as follows: Antibacterial activity against methicillin-sensitive Staphylococcus aureus ATCC 25923 assessed as inhibition of bacterial growth at 187.5 uM after 18 to 20 hrs by spectrophotometry based microdilution method relative to untreated control. Conditions: read-out: GI. The essentials:
as §3

Assay [12] concerns Klebsiella pneumoniae. The assay is described as follows: Antibacterial activity against ESBL positive Klebsiella pneumoniae ATCC 700603 assessed as inhibition of bacterial growth at 375 uM after 18 to 20 hrs by spectrophotometry based microdilution method relative to untreated control. The settings on record: read-out: GI. A digest of the protocol: as §3

Structures are written as SMILES. Values after ≈ are worked out from the molar mass of the structure shown. Active and inactive are the calls of the source. No cut-off for these calls is given here. Non-standard residues stand in square brackets, D forms with d. Residues, ends and D or L forms follow the SMILES beside them. *: point of attachment. Mycophenolyl = COc1c(C)c2c(c(O)c1C/C=C(\C)CCC(=O)*)C(=O)OC2; Arg(NO2) = N=C(NCCC[CH](N)C(=O)O)N[N+](=O)[O-]; βAla = NCCC(=O)O

A word on the MIC50: it is an inhibitory concentration at the 50% level, which refers to growth in some studies and to a panel of isolates in others. Turning to `COC(=O)[C@H](CCCNC(=N)N[N+](=O)[O-])NC(=O)CC/C(C)=C/Cc1c(O)c2c(c(C)c1OC)COC2=O`, the MIC50 came out at 64 µg/mL (≈ 120 µM) in [1]; 32 µg/mL (≈ 59.8 µM) in [2]; 128 µg/mL (≈ 239 µM) in assay [3]; 256 µg/mL (≈ 478 µM) in assay [4]; 64 µg/mL (≈ 120 µM) in assay [5]. For the same compound, in assay [6], the MIC50 entry is “inactive”.

With `COC(=O)C(NC(=O)C(CCCCNC(=O)CCN)NC(=O)C1CCCN1C(=O)C(CCCNC(=N)N[N+](=O)[O-])NC(=O)CC/C(C)=C/Cc1c(O)c2c(c(C)c1OC)COC2=O)C(C)O` (stereo unspecified) (Mycophenolyl-[Arg(NO2)]PK(βAla)T-OMe; configuration not given here), the MIC50 is 32 µg/mL (≈ 34.3 µM) in assay [1]; 32 µg/mL (≈ 34.3 µM) in assay [2]; 128 µg/mL (≈ 137 µM) in [3]; 256 µg/mL (≈ 274 µM) in assay [4]; 32 µg/mL (≈ 34.3 µM) in assay [5]. For the same compound, in assay [6], the MIC50 result was “inactive”.

As for `COC(=O)C[C@H](NC(=O)CC/C(C)=C/Cc1c(O)c2c(c(C)c1OC)COC2=O)C(=O)OC`, the MIC50 in assay [1] turned out to be 32 µg/mL (≈ 69 µM); in assay [2] it was 32 µg/mL (≈ 69 µM); in assay [3], 256 µg/mL (≈ 552 µM); in assay [4] it was 256 µg/mL (≈ 552 µM); in assay [5] it was 256 µg/mL (≈ 552 µM). The MIC50 entry in assay [6] is “inactive”.

For `COC(=O)[C@@H](CCCNC(=N)N[N+](=O)[O-])NC(=O)CC/C(C)=C/Cc1c(O)c2c(c(C)c1OC)COC2=O`, the MIC50 result in assay [1], in assay [2] and in assay [5] was “inactive” in each case.

For orientation: MIC90 means the lowest concentration that inhibits either 90% of growth or 90% of the strains tested, depending on the study. A low value points to greater potency. `NC[C@H]1O[C@H](O[C@H]2[C@H](O)[C@@H](O[C@H]3O[C@H](CO)[C@@H](O)[C@H](N)[C@H]3O)[C@H](N)C[C@@H]2N)[C@H](O)[C@@H](O)[C@@H]1O` [KANAMYCIN]: the MIC90 in [1] was found to be 125 µg/mL (≈ 258 µM); in [2] it was 7.8 µg/mL (≈ 16.1 µM); in assay [4], 15.6 µg/mL (≈ 32.2 µM). Also, the MIC50 entry in [3] and in assay [5] was “inactive” throughout. In assay [6], this compound registered an MIC50 of 1500 µg/mL (≈ 3100 µM).

With `COC(=O)C(NC(=O)CC/C(C)=C/Cc1c(O)c2c(c(C)c1OC)COC2=O)C(=O)OC`, the MIC50 in assay [1] was determined as 256 µg/mL (≈ 570 µM); in assay [2], 256 µg/mL (≈ 570 µM); in assay [3], 256 µg/mL (≈ 570 µM); in assay [4], 256 µg/mL (≈ 570 µM); in [5], 128 µg/mL (≈ 285 µM). Also, in [6], the MIC50 entry is “inactive”.

`COc1c(C)c2c(c(O)c1C/C=C(\C)CCC(=O)N[C@@H](C(=O)O)[C@@H](C)O)C(=O)OC2`: the MIC50 result in assay [1], in [2] and in assay [5] was “inactive” in each case. The inhibition of growth at 1500 µM in [7] and in [8] was 10 to 50% throughout.

Take `COc1c(C)c2c(c(O)c1C/C=C(\C)CCC(=O)N[C@H](CCCNC(=N)N[N+](=O)[O-])C(=O)O)C(=O)OC2`: the MIC50 result in assay [1], in [2] and in assay [5] was “inactive” throughout. In addition, the inhibition of growth at 1500 µM in [7] and in [8] was 10 to 50% throughout.

Regarding `COc1c(C)c2c(c(O)c1C/C=C(\C)CCC(=O)N[C@@H](CC(=O)O)C(=O)O)C(=O)OC2`, the MIC50 result in assay [1], in assay [2] and in [5] was “inactive” throughout. For the same compound, the inhibition of growth at 1500 µM in [7] was 10 to 50%. The inhibition of growth at 750 µM in assay [9] lay within 10 to 50%.

Consider `COC(=O)[C@@H](NC(=O)CC/C(C)=C/Cc1c(O)c2c(c(C)c1OC)COC2=O)C(C)O` (stereo partly specified), for which the MIC50 stood at 32 µg/mL (≈ 73.5 µM) in [1]; 8 µg/mL (≈ 18.4 µM) in assay [2]; 256 µg/mL (≈ 588 µM) in assay [3]; 256 µg/mL (≈ 588 µM) in [4]; 256 µg/mL (≈ 588 µM) in [5]. Moreover, in assay [6], the MIC50 entry is “inactive”.

As for `CC[C@H](C)[C@H](NC(=O)CC/C(C)=C/Cc1c(O)c2c(c(C)c1OC)COC2=O)C(=O)O`, the MIC50 entry in assay [2] and in [3] was “inactive” throughout. Also, the inhibition of growth at 375 µM in assay [10] was 10 to 50%.

Regarding `COc1c(C)c2c(c(O)c1C/C=C(\C)CCC(=O)N[C@@H](CCCNC(=N)N[N+](=O)[O-])C(=O)O)C(=O)OC2`, the MIC50 result in [1], in [2], in assay [5] and in assay [6] was “inactive” throughout. Further, the inhibition of growth at 750 µM in assay [9] is 10 to 50%.

Regarding `COC(=O)C(NC(=O)C(CCCCNC(=O)CN)NC(=O)C1CCCN1C(=O)C(CCCNC(=N)N[N+](=O)[O-])NC(=O)CC/C(C)=C/Cc1c(O)c2c(c(C)c1OC)COC2=O)C(C)O` (stereo unspecified) (Mycophenolyl-[Arg(NO2)]PK(Gly)T-OMe; configuration not given here), the MIC50 in assay [1] came to 64 µg/mL (≈ 69.6 µM); in assay [2], 64 µg/mL (≈ 69.6 µM); in assay [3] it was 128 µg/mL (≈ 139 µM); in assay [4], 256 µg/mL (≈ 279 µM); in assay [5], 16 µg/mL (≈ 17.4 µM). Moreover, the MIC50 entry in assay [6] is “inactive”.

For `CCC(C)[C@H](NC(=O)CC/C(C)=C/Cc1c(O)c2c(c(C)c1OC)COC2=O)C(=O)OC` (stereo partly specified), the MIC50 was determined as 256 µg/mL (≈ 572 µM) in assay [1]; 16 µg/mL (≈ 35.8 µM) in assay [2]; 256 µg/mL (≈ 572 µM) in assay [3]; 256 µg/mL (≈ 572 µM) in assay [4]; 256 µg/mL (≈ 572 µM) in [5]. For the same compound, the MIC50 result in assay [6] is “inactive”.

In the case of `CC1(C)S[C@@H]2[C@H](NC(=O)[C@H](N)c3ccccc3)C(=O)N2[C@H]1C(=O)O` [AMPICILLIN], the MIC90 amounted to 128 µg/mL (≈ 366 µM) in [1]; 0.125 µg/mL (≈ 0.358 µM) in [2]; 2 µg/mL (≈ 5.72 µM) in [3]; 8 µg/mL (≈ 22.9 µM) in assay [4]; 128 µg/mL (≈ 366 µM) in assay [5]; 256 µg/mL (≈ 733 µM) in assay [6].

On to `COc1c(C)c2c(c(O)c1C/C=C(\C)CCC(=O)O)C(=O)OC2` [MYCOPHENOLIC ACID], for which the MIC50 in assay [1] was 750 µg/mL (≈ 2340 µM); in assay [3], 128 µg/mL (≈ 400 µM); in [5] it was 128 µg/mL (≈ 400 µM). In [4], this compound gave an MIC90 of 750 µg/mL (≈ 2340 µM). Besides, the inhibition of growth at 1500 µM in [7] was in the range of 10 to 50%. For the same compound, the inhibition of growth at 187.5 µM in [11] is 10 to 50%.

For `COc1c(C)c2c(c(O)c1C/C=C(\C)CCC(=O)N[C@H](C(=O)O)[C@@H](C)O)C(=O)OC2`, the MIC50 entry in [1] and in assay [2] was “inactive” in each case. Moreover, the inhibition of growth at 1500 µM in assay [7] is 10 to 50%. In [12], the inhibition of growth at 375 µM fell in the range of 10 to 50%. Moreover, the inhibition of growth at 750 µM in assay [9] fell in the range of 10 to 50%.

For `COC(=O)[C@H](NC(=O)CC/C(C)=C/Cc1c(O)c2c(c(C)c1OC)COC2=O)C(C)O` (stereo partly specified), the MIC50 result in assay [1], in assay [2] and in [5] was “inactive” throughout. The inhibition of growth at 1500 µM in assay [7] and in assay [8] was 10 to 50% in each case.
